The target in assay [1] is T1, P2X purinoceptor 3 (Homo sapiens) (UniProt P56373).
T1 sequence (whole entry): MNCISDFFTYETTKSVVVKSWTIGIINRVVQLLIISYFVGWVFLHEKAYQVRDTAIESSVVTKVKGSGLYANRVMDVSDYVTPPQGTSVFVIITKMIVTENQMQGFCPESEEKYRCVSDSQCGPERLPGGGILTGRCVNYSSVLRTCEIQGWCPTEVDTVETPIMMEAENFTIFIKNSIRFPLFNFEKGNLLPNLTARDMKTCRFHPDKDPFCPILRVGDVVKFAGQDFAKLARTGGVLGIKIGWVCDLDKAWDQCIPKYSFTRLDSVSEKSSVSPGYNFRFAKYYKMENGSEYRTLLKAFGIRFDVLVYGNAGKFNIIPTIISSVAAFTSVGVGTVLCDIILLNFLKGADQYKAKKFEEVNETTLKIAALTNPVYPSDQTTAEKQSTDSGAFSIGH
Nature of the assay: Antagonist activity at human recombinant P2X3 receptor expressed in Xenopus oocytes assessed as inhibition of ATP-induced ion current at 10 uM by two electrode voltage clamping technique. The assay is classed as functional, cell-based. The conditions noted are these: Oocyte. The method in brief: (§1)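 Defolliculated Xenopus oocytes injected with receptor cRNA (40 nL, 1 µg/mL). Incubated 24 h at 18 °C in Barth's solution, then kept at 4 °C for up to 12 days. Two-electrode voltage clamp at Vh -90 mV in Ringer's solution (Ba2+, pH 7.5, 18 °C). Peptide applied 20 min before 2 µM ATP; current inhibition measured against ATP-alone control; n = 4.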

Assay [2] addresses T2, P2X purinoceptor 1 (Mus musculus) (UniProt P51576).
T2 sequence (whole entry): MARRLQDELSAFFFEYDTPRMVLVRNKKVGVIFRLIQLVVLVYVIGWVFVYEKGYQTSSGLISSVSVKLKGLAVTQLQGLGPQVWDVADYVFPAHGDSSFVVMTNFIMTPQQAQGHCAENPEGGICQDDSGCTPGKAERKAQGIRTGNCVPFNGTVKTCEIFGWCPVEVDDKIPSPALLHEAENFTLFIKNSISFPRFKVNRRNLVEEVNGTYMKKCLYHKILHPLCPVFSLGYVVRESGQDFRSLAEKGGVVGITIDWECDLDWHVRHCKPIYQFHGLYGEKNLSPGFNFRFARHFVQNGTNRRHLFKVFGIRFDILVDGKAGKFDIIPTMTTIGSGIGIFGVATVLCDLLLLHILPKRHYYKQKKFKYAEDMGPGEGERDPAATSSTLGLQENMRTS
Nature of the assay: Antagonist activity at mouse recombinant P2X1 receptor expressed in Xenopus oocytes assessed as inhibition of ATP-induced ion current at 10 uM by two electrode voltage clamping technique. The format is functional, cell-based. The conditions noted are these: Oocyte. In outline: as §1

The target of assay [3] is T3, P2X purinoceptor 7 (Homo sapiens) (UniProt Q99572).
T3 sequence (whole entry): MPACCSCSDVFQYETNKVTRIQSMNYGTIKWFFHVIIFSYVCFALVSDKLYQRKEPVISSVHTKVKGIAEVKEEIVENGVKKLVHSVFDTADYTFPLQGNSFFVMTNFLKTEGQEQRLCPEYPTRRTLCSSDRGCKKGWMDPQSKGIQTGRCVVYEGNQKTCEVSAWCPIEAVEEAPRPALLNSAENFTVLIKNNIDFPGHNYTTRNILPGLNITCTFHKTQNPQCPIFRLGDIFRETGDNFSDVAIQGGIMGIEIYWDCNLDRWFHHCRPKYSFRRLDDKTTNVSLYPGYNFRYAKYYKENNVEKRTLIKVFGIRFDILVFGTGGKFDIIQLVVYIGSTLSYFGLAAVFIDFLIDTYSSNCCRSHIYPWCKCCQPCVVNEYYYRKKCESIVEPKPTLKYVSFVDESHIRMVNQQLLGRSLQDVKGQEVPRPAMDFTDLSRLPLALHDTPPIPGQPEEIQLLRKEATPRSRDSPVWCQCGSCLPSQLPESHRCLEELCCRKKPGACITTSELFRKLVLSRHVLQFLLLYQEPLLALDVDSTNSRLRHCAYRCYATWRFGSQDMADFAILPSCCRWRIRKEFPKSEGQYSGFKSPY
Nature of the assay: Antagonist activity at human recombinant P2X7 receptor expressed in HEK293 cells assessed as BzATP-induced ethidium accumulation at 10 uM. The assay is classed as functional, cell-based. The method in brief:
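HEK293 cells expressing human P2X7, grown in DMEM with 10% FBS. Cells resuspended in HEPES/KCl/glucose/EDTA buffer (pH 7.4) with 100 µM ethidium bromide, 2 × 10^5 cells/well. 6 µM BzATP given together with 10 µM compound, no preincubation. After 120 min at 37 °C, ethidium fluorescence read (ex 530/em 590 nm). Mean ± SEM, n = 3.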

In assay [4] the target is T1, P2X purinoceptor 3 (Homo sapiens). The experiment in a line: Antagonist activity at human recombinant P2X3 receptor expressed in Xenopus oocytes assessed as inhibition of ATP-induced ion current at 100 nM by two electrode voltage clamping technique. The conditions noted are these: Oocyte.
Assay [5] has as its target T4, P2X purinoceptor 3 (Homo sapiens, UniProt P56373).
T4 sequence (P56373 whole entry): T1 sequence (whole entry)
Nature of the assay: Antagonist activity at human P2X3 receptor expressed in Xenopus oocytes assessed as inhibition of ATP-induced ion current by two electrode voltage clamping technique. The assay is classed as functional, cell-based, Oocyte. In outline:
as §1

For assay [6], the target named is T4, P2X purinoceptor 3. Nature of the assay: Antagonist activity at human recombinant P2X3 receptor expressed in Xenopus oocytes assessed as inhibition of ATP-induced ion current in presence of 20 nM LVVYPWA peptide by two electrode voltage clamping technique. The format is functional, cell-based, Oocyte.
Assay [7] concerns the target T2, P2X purinoceptor 1 (Mus musculus). The experiment in a line: Antagonist activity at mouse recombinant P2X1 receptor expressed in Xenopus oocytes assessed as inhibition of ATP-induced ion current at 100 nM by two electrode voltage clamping technique. The conditions noted are these: Oocyte.

Calls of active or inactive are those of the source. No cut-off for these calls is given here. Residues, ends and D or L forms follow the SMILES beside them.

On to `N[C@@H](Cc1ccc(O)cc1)C(=O)N1CCC[C@H]1C(=O)N[C@@H](Cc1c[nH]c2ccccc12)C(=O)O` (H-Tyr-Pro-Trp-OH), for which the inhibition in assay [1] stood at 15.6%.
The same measure, in the same setting: the value for `C[C@@H](O)[C@H](NC(=O)[C@H](Cc1c[nH]c2ccccc12)NC(=O)[C@@H]1CCCN1)C(=O)O` (H-Pro-Trp-Thr-OH) was 32.7%.
Consider H-VYPWT-OH, for which the result in assay [1] was inactive.
On the same count and under the same terms, the value for `CC(C)[C@H](N)C(=O)N[C@@H](Cc1ccc(O)cc1)C(=O)N1CCC[C@H]1C(=O)N[C@@H](Cc1c[nH]c2ccccc12)C(=O)O` (H-VYPW-OH) was “inactive”.
On to H-LVVYAWT-OH, for which the result in assay [2] and in assay [3] was inactive. Moreover, the inhibition in assay [4] is 12.9%.
With H-LVVYPWT-OH [SPINORPHIN], the inhibition is 7.4% in assay [2], 8.3% in assay [3] and 67.2% in assay [4]. Moreover, the IC50 came to 0.0083 nM in assay [5] and 0.0481 nM in assay [6].
`CC(C)C[C@@H](NC(=O)[C@H](NC(=O)[C@H](NC(=O)[C@@H](Cc1ccc(O)cc1)NC(=O)[C@H]1CCCN1C(=O)[C@@H](Cc1c[nH]c2ccccc12)NC(=O)[C@H](N)[C@@H](C)O)C(C)C)C(C)C)C(=O)O`: in assay [2], the inhibition was found to be 15.5%. For the same compound, in assay [3], the outcome was inactive.
In the case of `CC(C)[C@H](N)C(=O)N[C@@H](Cc1ccc(O)cc1)C(=O)N1CCC[C@H]1C(=O)O` (H-Val-Tyr-Pro-OH), the inhibition in assay [1] is 16.2%.
In the case of H-LVVAPWT-OH, the result in assay [2] and in assay [3] was inactive. Moreover, the inhibition in assay [4] was 52.3%.
Turning to `Cc1nc(/N=N/c2cc(S(=O)(=O)O)ccc2S(=O)(=O)O)c(COP(=O)(O)O)c(C=O)c1O` [ISOPPADS], in assay [5], the concentration for half-maximal inhibition (IC50) was found to be 108 nM. Also, the values for the inhibition in assay [4] and in assay [7] were 48.3% and 64.2%, respectively.
Take H-AVVYPWT-OH: the outcome in assay [2] and in assay [3] was inactive. Moreover, in assay [5], the IC50 worked out at 14.3 nM. Also, the inhibition in assay [4] was 82.5%.
Take H-LVVYPAT-OH: the results for the inhibition in assay [2], in assay [3] and in assay [4] were 4.2%, 16.7% and 17%, respectively.
H-LVAYPWT-OH: the result in assay [2] and in assay [3] was inactive. Besides, the inhibition in assay [4] came out at 53.4%.
For the compound `CC(C)[C@@H]1NC(=O)[C@H](C)NC(=O)[C@H]([C@@H](C)O)NC(=O)[C@H](Cc2c[nH]c3ccccc23)NC(=O)[C@@H]2CCCN2C(=O)[C@H](Cc2ccc(O)cc2)NC(=O)[C@H](C(C)C)NC1=O` (HELM PEPTIDE1{A.V.V.Y.P.W.T}$PEPTIDE1,PEPTIDE1,1:R1-7:R2$$$V2.0), the inhibition stood at 6.4% in assay [2] and 11.4% in assay [4]. Besides, in assay [3], the outcome was inactive.
For the compound H-LAVYPWT-OH, the inhibition in assay [2] turned out to be 8.1%; in assay [3] it was 7.6%; in assay [4] it was 48.4%. Besides, in assay [5], the IC50 was 32.4 nM.
With `C[C@@H](O)[C@H](NC(=O)[C@H](Cc1c[nH]c2ccccc12)NC(=O)[C@@H]1CCCN1C(=O)[C@@H](N)Cc1ccc(O)cc1)C(=O)O` (H-YPWT-OH), the inhibition in assay [1] is 13.3%.
On the same count and under the same terms, the value for H-VVYPWT-OH was 29.3%.
As for `CC(C)C[C@@H]1NC(=O)[C@H]([C@@H](C)O)NC(=O)[C@H](Cc2c[nH]c3ccccc23)NC(=O)[C@@H]2CCCN2C(=O)[C@H](Cc2ccc(O)cc2)NC(=O)[C@H](C(C)C)NC(=O)[C@H](C(C)C)NC1=O` (HELM PEPTIDE1{L.V.V.Y.P.W.T}$PEPTIDE1,PEPTIDE1,1:R1-7:R2$$$V2.0), the inhibition amounted to 11.5% in assay [2], 8.8% in assay [3] and 36.3% in assay [4]. Moreover, the 50% inhibitory concentration (IC50) in assay [5] is 82.4 nM.

The values are drawn from ChEMBL document CHEMBL1148747, “Structure-activity relationship studies of spinorphin as a potent and selective human P2X(3) receptor antagonist” (J Med Chem, 2007).
